Assay outcomes (PubChem BioAssay)
APJ ag – agonists of human apelin receptor APJ, primary screen, CHO-K1 cells, PathHunter beta-arrestin, luminescence; activation, % at 20 µM; AID 2520, 2010; 0.11% of 330,000 active; 0% DMSO wells, 100% apelin;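 active means activation more than six SD over the plate average, tested at 20 µM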;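 further: 0% = DMSO alone and 100% = apelin-13 at 10 nM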
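Material: engineered CHO-K1 APJ arrestin reporter cells; amount: 1000 CHO-K1 reporter cells seeded per well; incubation: compound stimulation 90 min at 25 °C, detection 60 min; signal: luminescent beta-gal fragment complementation, chemiluminescent substrate; read-out basis: APJ agonist activity; controls: DMSO-only wells as negative, 10 nM Apelin-13 as positive control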
EBI2 antag – EBI2 receptor antagonists, beta-arrestin recruitment, primary screen, cell-based, luminescence, 7a,25-OHC stimulation, uHTS; G-protein coupled receptor 183 (Homo sapiens), P32249; 7a,25-OHC stimulated; 0.81% of 360,000 active; inhibition, % at 5 µM; AID 651636, 2012; in the data active means inhibition above about 38%;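 further: enzyme fragment complementation signal reports receptor beta-arrestin coupling in cells; 0% = agonist plus DMSO wells and 100% = wells without agonist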
Target sequence (P32249 whole entry, looked up, the tested form may be a part): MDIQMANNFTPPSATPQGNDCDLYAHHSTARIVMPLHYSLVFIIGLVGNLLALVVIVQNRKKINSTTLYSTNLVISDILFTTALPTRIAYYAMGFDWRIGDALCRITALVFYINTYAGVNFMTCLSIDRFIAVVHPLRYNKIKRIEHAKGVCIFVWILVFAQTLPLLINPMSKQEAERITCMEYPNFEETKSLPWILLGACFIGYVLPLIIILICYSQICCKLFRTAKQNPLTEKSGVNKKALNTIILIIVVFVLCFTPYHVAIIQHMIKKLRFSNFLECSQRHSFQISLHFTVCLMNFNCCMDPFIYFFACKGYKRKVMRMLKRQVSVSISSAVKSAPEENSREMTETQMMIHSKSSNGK
CXCR6 inh – CXCR6 receptor inhibitors, primary screen, cell-based, beta-arrestin, luminescence, CHO-K1 PathHunter, 1536-well | C-X-C chemokine receptor type 6 (Homo sapiens), O00574 | inhibition, % at 20 µM | AID 602244, 2012 | 0.36% of 360,000 active; in the data active means inhibition above about 34%, passing the limit was not always enough;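 further: antagonist mode with CXCL16 agonist at 10 nM final; 0% = 10 nM CXCL16 with DMSO and 100% = unstimulated wells without agonist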
Target sequence (O00574 whole entry, looked up): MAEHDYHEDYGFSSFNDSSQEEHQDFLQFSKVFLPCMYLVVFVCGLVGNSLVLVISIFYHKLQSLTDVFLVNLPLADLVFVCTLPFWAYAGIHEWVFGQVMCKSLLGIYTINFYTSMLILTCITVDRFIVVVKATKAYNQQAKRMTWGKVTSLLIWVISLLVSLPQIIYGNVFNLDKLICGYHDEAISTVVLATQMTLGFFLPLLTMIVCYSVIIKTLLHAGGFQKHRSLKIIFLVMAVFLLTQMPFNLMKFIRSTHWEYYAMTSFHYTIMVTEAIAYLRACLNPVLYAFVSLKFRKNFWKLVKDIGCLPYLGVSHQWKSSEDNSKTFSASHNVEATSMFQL
APJ antagonist – antagonists of human apelin receptor APJ, primary screen, CHO-K1 cells, beta-arrestin complementation, luminescence. P35414. inhibition, % at 20 µM. 0.32% of 330,000 active. AID 2521, 2010;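 active means inhibition above about 40% at 20 µM, limit read from the data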;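 further: cells challenged with 10 nM apelin-13 agonist together with compound; plate controls were apelin-13 plus DMSO wells for no effect and DMSO wells lacking apelin-13 for full effect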
CCR6 antagonist – CCR6 receptor antagonists, primary screen, cell-based, CHO-K1, luminescence, beta-arrestin, uHTS | C-C chemokine receptor type 6 (Homo sapiens), P51684 | CHO-K1 CCR6 PathHunter beta-arrestin, CCL20-stimulated | inhibition, % at 20 µM | 0.49% of 340,000 active;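 active means compounds whose inhibition of the agonist-driven luminescence signal at 20 µM reaches about 50%, limit read from the data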;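 further: cells stimulated with CCL20 at 14 nM final; plate controls were DMSO with CCL20 for no effect and DMSO without agonist for full effect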
APJ antag conf – APJ antagonists blocking beta-arrestin recruitment, confirmation, cell-based, luminescence, single concentration, uHTS hits. shares compounds with APJ antagonist. antagonist mode. inhibition, % at 20 µM. 66% of 950 active; in the data active means inhibition above about 50%
An asterisk follows results filed as active; x = no result shown. Rows were chosen to be rich in hits. Some 1.5% of all compounds tested hit in one or more screens of this group.

SMILES	APJ ag	EBI2 antag	CXCR6 inh	APJ antagonist	CCR6 antagonist	APJ antag conf
O=C(CNC(=O)N1CC(=O)Nc2ccccc21)NCCc1c[nH]c2ccccc12	-3.3	-4.4	-0.7	5.7	7.0	x
Cc1[nH]n(-c2ccccc2)c(=O)c1C(c1ccc(O)c([N+](=O)[O-])c1)c1c(C)[nH]n(-c2ccccc2)c1=O	-3.8	10.8	21.0	40.1*	45.5	41.3
CC(C(=O)Nc1cccc(S(=O)(=O)N2CCOCC2)c1)N1CCN(c2ccc(F)cc2)CC1 (stereo not drawn)	-2.6	3.2	2.8	-8.3	15.3	x
COc1ccc(/C=C/C(=O)NC(=S)NNC(=O)c2c(-c3ccccc3)noc2C)cc1	-7.2	17.3	32.0	43.4*	3.5	91.6*
COc1ccc([C@@H]2C[C@H]3[C@@H](CN2S(=O)(=O)c2ccccc2)C(=O)C[C@@H](c2cccc(Cl)c2)N3S(=O)(=O)c2ccc(C)cc2)cc1	x	0.2	1.9	x	x	x
COc1cc(/C=C/c2ccc3cccc(OC)c3n2)c(O)c([N+](=O)[O-])c1	-6.5	24.8	42.0*	44.4*	53.8*	73.8*
COc1ccc(OC)c(NC(=O)CSCc2cnn(-c3ccccc3)c2-n2cccc2)c1	-4.2	14.9	-2.7	10.5	12.9	x
Cc1cc(Cl)c2oc(C(=O)N3CCOCC3)c(C)c2c1	x	-3.4	9.5	x	x	x
CCOC(=O)[C@]12CCCC=C1N(Cc1ccccc1)C(=O)[C@H](CC(=O)NCC13CC4CC(CC(C4)C1)C3)C2	x	14.2	x	x	x	x
O=C(O)C(c1ccccc1)N1C(=O)/C(=C\c2ccc(O)c(O)c2)SC1=S (stereo not drawn)	-7.3	10.2	41.7*	45.4*	53.1*	87.3*
O=C(COc1ccccc1)N1CCN(c2ncccn2)CC1	-2.6	23.9	-6.0	-5.0	2.5	x
CC1(C(=O)NS(=O)(=O)c2ccc(C#N)cc2)CCN1C(=O)c1cccc2ccccc12 (stereo not drawn)	x	-7.9	0.0	x	x	x
Cc1cc(=O)n(C)c(=O)n1CCCCCCOc1cccc([N+](=O)[O-])c1	-1.9	-0.7	-8.9	6.8	24.2	x
Clc1ccc(CN(Cc2ccccc2)C(c2cccs2)c2nnnn2C2CCCC2)cc1 (stereo not drawn)	-1.6	30.6	4.6	13.6	0.7	x
Cc1ccc(S(=O)(=O)N2CCN(c3cccc(C)c3)CC2)cc1	-0.9	2.9	-0.7	3.6	11.7	x
Cc1ccc(C(=O)NCC(=O)OCC(=O)c2ccc(C)c([N+](=O)[O-])c2)cc1	-4.0	5.3	16.7	55.0*	40.1	60.2*
COc1ccc(CC(=O)OC(C)C(=O)NCc2ccc3c(c2)OCO3)cc1OC (stereo not drawn)	-1.5	-1.8	-9.7	40.9*	2.1	1.4
CC(=O)c1cccc(NC(=O)C2Cc3c(-c4ccc(Cl)cc4)ccnc3O2)c1 (stereo not drawn)	x	7.6	-16.4	x	x	x
O=C1NCCSC1c1ccccc1 (stereo not drawn)	-6.9	4.1	-0.7	0.0	3.5	x
CCN(CC)C(=S)Nc1ccc(OC(F)F)cc1	0.5	22.2	2.3	-15.4	8.8	x
COc1ccc(NC(=S)c2ccccc2)cc1	-1.5	-6.1	4.0	4.6	9.6	x
COC(=O)C1=C(C)N(Cc2ccccc2)C(=NCC(C)C)N[C@H]1c1cccc(F)c1	-4.1	9.5	2.0	48.5*	8.1	84.3*
O=C1Nc2ccc(Br)cc2C1=C1CCCCC1	1.3	-8.8	-2.0	-4.5	-4.4	x
Cc1nc([N+](=O)[O-])c(Br)n1CC(=O)c1ccc(Cl)cc1	4.4	1.0	11.7	9.1	24.1	x
CCSc1nnc(NC(=O)c2ccccn2)s1	-6.2	8.2	24.4	43.6*	36.9	60.0*
SMILES	APJ ag	EBI2 antag	CXCR6 inh	APJ antagonist	CCR6 antagonist	APJ antag conf
O=C(Cc1ccccc1)NCC(=O)OCC(=O)c1cccc([N+](=O)[O-])c1	-6.9	14.1	21.9	45.9*	52.8*	67.6*
O=C(NNc1cc(Br)c(O)c(Br)c1)c1ccccc1	-14.5	37.6	59.0*	96.2*	86.8*	136.8*
O=[N+]([O-])c1c(NCCO)cc(N2CCCCCC2)c2nonc12	-2.8	-1.0	10.1	19.9	20.2	x
CCN(CC)c1ccc(/C=C2\SC(=O)N(C(C)C)C2=O)o1	5.3	56.5*	27.1	53.1*	46.6	-0.5
O=C(C1=C(O)C(=O)N(CCN2CCOCC2)C1c1cccs1)c1cc2ccccc2o1 (stereo not drawn)	-6.8	7.1	10.8	55.6*	22.9	27.8
N#C/C(=C\c1ccc(O)c(O)c1)C(=O)N1CCCC1	-1.3	7.7	19.9	21.7	19.0	x
COc1ccc(-n2c(C)ccc2-c2ccccc2)cn1	-1.3	-4.3	6.7	79.4*	18.1	12.1
Cc1cc(C)nc(NNS(=O)(=O)c2ccc(F)c(Cl)c2)n1	-22.3	29.5	21.0	52.8*	42.1	109.4*
COc1ccc(NC(=O)CS(=O)(=O)c2ccc(C)cc2)c(OC)c1	-2.6	-12.2	6.8	109.5*	1.7	16.9
CCOC(=O)[C@]12CCCC=C1N(CCC1=CCCCC1)C(=O)[C@H](CC(=O)NCc1ccccc1)C2	x	0.7	x	x	x	x
Cc1cccc(N2CCN(C(=O)c3ccncc3)CC2)c1C	-2.4	-7.9	0.8	-10.1	-9.5	x
CC(C)(C)c1cc(CCC(=O)NNC(=S)NC(=O)c2ccccc2)cc(C(C)(C)C)c1O	-9.5	33.9	57.9*	51.5*	57.8*	134.6*
O=C(COC(=O)c1cc2ccccc2oc1=O)c1cccc([N+](=O)[O-])c1	-6.3	11.7	28.7	48.1*	51.7*	82.9*
CCCCN(CCCC)C(=S)N/N=C/c1c(C)[nH]n(-c2ccccc2)c1=O	-13.7	48.9*	98.5*	75.3*	112.5*	126.4*
N#Cc1ccc(Nc2nc(-c3ccccc3)cs2)cc1	x	27.1	-15.0	x	x	x
O=C(Nc1nnc(SCc2ccc(F)cc2)s1)c1cnccn1	-3.7	-7.0	2.2	49.4*	19.9	60.1*
O=[N+]([O-])c1cccc(Cl)c1NCCNc1ncc(C(F)(F)F)cc1Cl	-2.3	2.4	4.6	42.7*	16.5	31.1
CCCNc1c(N)c(=O)oc2ccccc12	1.0	-2.2	-2.8	56.5*	1.6	33.0
O=C(OCC(=O)c1ccc(Cl)cc1Cl)c1ccccn1	-10.2	10.4	26.1	61.8*	47.6	88.7*
